Measurements from ChEMBL document CHEMBL4411332, “Deciphering the Role of Intramolecular Networking in Cholic Acid-Peptide Conjugates on the Lipopolysaccharide Surface in Combating Gram-Negative Bacterial Infections” (J Med Chem, 2019).
Active and inactive are the calls of the source. The calls are words filed in the database; no cut-off is given here.

Experiments:
Escherichia coli [1] = experiment: Antibacterial activity against Escherichia coli by broth dilution assay; assay type: functional
Outline: (§1)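 MIC99 by broth-dilution assay; antibacterial and culture details are in the Supporting Information.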

Klebsiella pneumoniae [2] = experiment: Antibacterial activity against Klebsiella pneumoniae by broth dilution assay; assay type: functional; outline: as §1
Acinetobacter baumannii [3] = experiment: Antibacterial activity against Acinetobacter baumannii by broth dilution assay; assay type: functional; outline: as §1
[4] = Binding affinity to DPH-doped model gram negative bacterial membrane (LPS/DPPE/DMPG lipids) assessed as increase in membrane fluidity by fluorescence anisotrophy
Outline: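 Vesicles of LPS, DPPE and DMPG doped with DPH were incubated with compound, and the change in DPH fluorescence anisotropy was recorded. Mean ± SD of three replicates, unpaired two-tailed t-test.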

Lipopolysaccharide (LPS) [5] = experiment: Displacement of dansyl-polymyxin B from LPS of bacterial cell membrane by fluorescence spectrophotometry; settings: Bacteria
Outline: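 Dansyl-polymyxin B–LPS complexes titrated with compound; rise in dansyl fluorescence from displacement measured. Mean ± SD of three replicates, unpaired two-tailed t-test.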

Lipopolysaccharide (LPS) [6] = experiment: Binding affinity to bacterial LPS by BODIPY-LPS based fluorescence assay; settings: Bacteria
Outline: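 BODIPY-conjugated LPS aggregates titrated with compound; fluorescence increase from aggregate disintegration recorded. Mean ± SD of three replicates, unpaired two-tailed t-test.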

Cell membrane [7] = experiment: Binding affinity to bacterial cell membrane assessed as Ka1 by SPR assay; assay type: cell membranes; settings: Bacteria
Outline: (§2)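 Surface plasmon resonance of compound binding to bacterial membranes. K1, K2 and overall KA were calculated from the sensorgrams. Average of three replicates.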

Cell membrane [8] = experiment: Binding affinity to bacterial cell membrane assessed as Kd1 by SPR assay; assay type: cell membranes; settings: Bacteria; outline: as §2
Cell membrane [9] = experiment: Binding affinity to bacterial cell membrane assessed as K1 by SPR assay; assay type: cell membranes; settings: Bacteria; outline: as §2
Cell membrane [10] = experiment: Binding affinity to bacterial cell membrane assessed as Kd2 by SPR assay; assay type: cell membranes; settings: Bacteria; outline: as §2
Cell membrane [11] = experiment: Binding affinity to bacterial cell membrane assessed as K2 by SPR assay; assay type: cell membranes; settings: Bacteria; outline: as §2
Cell membrane [12] = experiment: Binding affinity to bacterial cell membrane assessed as KA by SPR assay; assay type: cell membranes; settings: Bacteria; outline: as §2
Escherichia coli [13] = experiment: Induction of membrane permeabilization in Escherichia coli at 8 uM after 40 mins by NPN-fluorescence based assay; assay type: organism-based; settings: Cell membrane
Outline: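 NPN-stained E. coli incubated with compound at 8 µM; outer-membrane permeabilization followed as NPN fluorescence over time. Average of three replicates.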

Escherichia coli [14] = experiment: Induction of membrane permeabilization in Escherichia coli at 8 uM after 30 mins DiSC2-fluorescence based assay; assay type: organism-based; settings: Cell membrane
Outline: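 DiSC2(5)-loaded E. coli treated at 8 µM; depolarization-driven fluorescence increase followed over time. Average of three replicates.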

Escherichia coli [15] = experiment: Induction of membrane permeabilization in Escherichia coli at 32 uM by propidium iodide uptake based FACS analysis; assay type: organism-based; settings: Cell membrane
Outline: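 E. coli treated at 32 µM, PI-stained, and PI-positive cells counted by flow cytometry. Mean ± SD of four replicates, unpaired two-tailed t-test.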

Escherichia coli [16] = experiment: Induction of membrane permeabilization in Escherichia coli in presence of 1.9 to 1000 ug/ml LPS by propidium iodide uptake based FACS analysis; assay type: organism-based; settings: Cell membrane
Outline: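 E. coli was treated with compound in the presence of graded LPS and stained with propidium iodide. The percentage of PI-positive cells was measured by flow cytometry.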

Escherichia coli [17] = experiment: Bactericidal activity against Escherichia coli assessed as reduction in colony forming units at 1 times MIC99 concentration after 6 hrs by fluorescent based time-kill assay; assay type: functional, organism-based
Escherichia coli [18] = experiment: Bactericidal activity against stationary form of Escherichia coli assessed as reduction in colony forming units by fluorescent based time-kill assay; assay type: functional, organism-based
Escherichia coli [19] = experiment: Bactericidal activity against persistent form of Escherichia coli assessed as reduction in colony forming units by fluorescent based time-kill assay; assay type: functional, organism-based
Escherichia coli [20] = experiment: Antibiofilm activity against Escherichia coli assessed as reduction in colony forming units after 24 hrs by crystal violet-based assay; assay type: functional, organism-based
Escherichia coli [21] = experiment: Antibiofilm activity against Escherichia coli assessed as reduction in colony forming units at 64 uM after 24 hrs by crystal violet-based assay relative to control; assay type: functional
Escherichia coli [22] = experiment: Antibiofilm activity against Escherichia coli assessed as reduction in biomass levels at 64 uM after 24 hrs by crystal violet-based assay relative to control; assay type: functional; design: scale not given: the % may be the effect or the level left
Outline: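 Pre-formed E. coli biofilms treated 24 h with varying doses; biomass quantified by crystal violet staining relative to untreated. Mean ± SD of three replicates, unpaired two-tailed t-test.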

Escherichia coli [23] = experiment: Antibiofilm activity against Escherichia coli assessed as reduction in biomass levels after 24 hrs by SYT09-propidium iodide based confocal microscopy; assay type: functional, organism-based
Outline: (§3)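 Treated E. coli biofilms stained with SYTO9 (all cells) and PI (dead cells) and imaged by confocal laser scanning microscopy. Biofilm thickness quantified against untreated. Mean ± SD of three replicates, unpaired two-tailed t-test.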

Escherichia coli [24] = experiment: Antibacterial activity against Escherichia coli isolate 6/23 infected in wound areas of BALB/c mouse assessed as reduction in colony forming units at 40 mg/kg dosed thrice daily for 4 days starting 6 hrs post infection and measured on day 5; assay type: functional, organism-based
Escherichia coli [25] = experiment: Antibacterial activity against Escherichia coli XEN 14 infected in wound areas of BALB/C mouse assessed as reduction in bacterial load at 40 mg/kg administered thrice daily for 4 days starting 6 hrs post infection and measured on day 5 by bioluminescence imaging analysis; assay type: functional, organism-based
Escherichia coli [26] = experiment: Antibacterial activity against Escherichia coli isolate 9/44 by broth dilution assay; assay type: functional
Escherichia coli [27] = experiment: Antibacterial activity against Escherichia coli isolate 9/203 by broth dilution assay; assay type: functional
Escherichia coli [28] = experiment: Antibacterial activity against Escherichia coli isolate 6/23 by broth dilution assay; assay type: functional
Escherichia coli [29] = experiment: Antibacterial activity against Escherichia coli isolate 6/27 by broth dilution assay; assay type: functional
Escherichia coli [30] = experiment: Antibacterial activity against Escherichia coli isolate 6/38 by broth dilution assay; assay type: functional
Acinetobacter baumannii [31] = experiment: Antibacterial activity against Acinetobacter baumannii isolate 4/307 by broth dilution assay; assay type: functional
Acinetobacter baumannii [32] = experiment: Antibacterial activity against Acinetobacter baumannii isolate 1/303 by broth dilution assay; assay type: functional
Acinetobacter baumannii [33] = experiment: Antibacterial activity against Acinetobacter baumannii isolate 5/321 by broth dilution assay; assay type: functional
Acinetobacter baumannii [34] = experiment: Antibacterial activity against Acinetobacter baumannii isolate 4/202 by broth dilution assay; assay type: functional
Acinetobacter baumannii [35] = experiment: Antibacterial activity against Acinetobacter baumannii isolate 5/412 by broth dilution assay; assay type: functional
Klebsiella pneumoniae [36] = experiment: Antibacterial activity against Klebsiella pneumoniae isolate 8/407 by broth dilution assay; assay type: functional
Klebsiella pneumoniae [37] = experiment: Antibacterial activity against Klebsiella pneumoniae isolate 8/307 by broth dilution assay; assay type: functional
Klebsiella pneumoniae [38] = experiment: Antibacterial activity against Klebsiella pneumoniae isolate 7/47 by broth dilution assay; assay type: functional
Klebsiella pneumoniae [39] = experiment: Antibacterial activity against Klebsiella pneumoniae isolate 12823 by broth dilution assay; assay type: functional
[40] = Selectivity index, ratio of HC50 for human RBC to MIC99 for Escherichia coli; assay type: toxicity; settings: human red blood cells (RBC), read-out: Selectivity Index
[41] = Selectivity index, ratio of IC50 for human A549 cells to MIC99 for Escherichia coli; assay type: toxicity; settings: read-out: Selectivity Index
[42] = Critical micellar concentration of the compound; assay type: physicochemical
Escherichia coli [43] = experiment: Induction of membrane permeabilization in Escherichia coli by SYTO9-PI staining based fluorescence microscopy; assay type: organism-based; settings: Cell membrane
Escherichia coli [44] = experiment: Induction of cell morphology changes in Escherichia coli at 8 uM by TEM assay; assay type: functional, organism-based
Outline: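 E. coli treated at 8 µM, sampled at different times and imaged by transmission electron microscopy beside untreated cells.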

Escherichia coli [45] = experiment: Antimicrobial activity against compound-pre-treated Escherichia coli by broth dilution assay based drug resistance development assay; assay type: functional, organism-based
Outline: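 E. coli pre-treated with compound, then MIC₉₉ redetermined by broth-dilution assay in four replicates; reported as fold change in MIC₉₉ relative to starting value to assess resistance development.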

Escherichia coli [46] = experiment: Ratio of antimicrobial activity against Escherichia coli using 10^12 CFU/ml bacterial inoculum by broth dilution assay to antimicrobial activity against Escherichia coli by broth dilution assay; assay type: functional
Outline: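 MIC99 against E. coli was measured by broth dilution at a range of inoculum densities up to 10¹² CFU/mL, in four replicates. Results were expressed as fold change in MIC99 relative to the standard inoculum.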

Escherichia coli [47] = experiment: Antibiofilm activity against Escherichia coli after 24 hrs by propidium iodide uptake based FACS analysis; assay type: functional, organism-based
Escherichia coli [48] = experiment: Antibiofilm activity against Escherichia coli assessed as biofilm thickness after 24 hrs (reference value: >8 micrometer); assay type: functional; outline: as §3
Escherichia coli [49] = experiment: Induction of cell membrane disruption in Escherichia coli assessed as pore network disruption by SEM assay; assay type: functional, organism-based
Escherichia coli [50] = experiment: Induction of cell membrane disruption in Escherichia coli assessed as extracellular architecture disruption by SEM assay; assay type: functional, organism-based
Escherichia coli [51] = experiment: Antibiofilm activity against Escherichia coli isolate 6/23 exposed to compound-coated catheters assessed as reduction in colony forming units incubated for 3 days; assay type: functional, organism-based
Escherichia coli [52] = experiment: Antibiofilm activity against Escherichia coli isolate 6/23 infected in BALB/c mouse implanted subcutaneously with compound treated catheters followed by infection at incision site; assay type: functional, organism-based
Escherichia coli [53] = experiment: Bactericidal activity against Escherichia coli assessed as reduction in colony forming units at 4 times MIC99 concentration after 90 mins by fluorescent based time-kill assay

**Q.** With `C[C@H](CCC(=O)OCc1ccccc1)[C@H]1CC[C@H]2[C@@H]3[C@H](OC(=O)CNC(=O)[C@@H](N)Cc4ccccc4)C[C@@H]4C[C@H](OC(=O)CNC(=O)[C@@H](N)Cc5ccccc5)CC[C@]4(C)[C@H]3C[C@H](OC(=O)CNC(=O)[C@@H](N)Cc3ccccc3)[C@]12C` as the molecule, how does the MIC99 (Escherichia coli [1]) read?
**A.** inactive

**Q.** With `C[C@H](CCC(=O)OCc1ccccc1)[C@H]1CC[C@H]2[C@@H]3[C@H](OC(=O)CNC(=O)[C@@H](N)Cc4ccc(O)cc4)C[C@@H]4C[C@H](OC(=O)CNC(=O)[C@@H](N)Cc5ccc(O)cc5)CC[C@]4(C)[C@H]3C[C@H](OC(=O)CNC(=O)[C@@H](N)Cc3ccc(O)cc3)[C@]12C` as the molecule, how does the MIC99 (Escherichia coli [1]) read?
**A.** inactive

**Q.** Which results are given for `CC(C)[C@H](N)C(=O)NCC(=O)O[C@@H]1CC[C@@]2(C)[C@@H](C1)C[C@@H](OC(=O)CNC(=O)[C@@H](N)C(C)C)[C@@H]1[C@@H]2C[C@H](OC(=O)CNC(=O)[C@@H](N)C(C)C)[C@]2(C)[C@@H]([C@H](C)CCC(=O)OCc3ccccc3)CC[C@@H]12.Cl.Cl.Cl`?
**A.** MIC99 (Escherichia coli [1]): 8 µM; MIC99 (Klebsiella pneumoniae [2]): 16 µM; MIC99 (Acinetobacter baumannii [3]): 16 µM; Activity [4]: Active; inhibition (Lipopolysaccharide (LPS) [5]): Active; Activity (Lipopolysaccharide (LPS) [6]): Active; K (Cell membrane [7]): 2.41 ×10⁴ /Ms; K (Cell membrane [8]): 6 ×10⁻² /s; K (Cell membrane [9]): 4.06 ×10⁵ /M; K (Cell membrane [10]): 4.19 ×10⁻⁵ /s; K (Cell membrane [11]): 2.39 ×10² /M; KA (Cell membrane [12]): 9.6 ×10⁷ /M; Activity (Escherichia coli [13]): Active; Activity (Escherichia coli [14]): Active; Activity (Escherichia coli [15]): Active; Activity (Escherichia coli [16]): inactive; Activity (Escherichia coli [17]): inactive; Activity (Escherichia coli [18]): Active; Activity (Escherichia coli [19]): Active; Activity (Escherichia coli [20]): Dose-dependent effect; log(activity) (Escherichia coli [21]): 8; Activity (Escherichia coli [22]): 90%; Activity (Escherichia coli [23]): Active; Activity (Escherichia coli [24]): Active; Activity (Escherichia coli [25]): Active; MIC99 (Escherichia coli [26]): 8 µM; MIC99 (Escherichia coli [27]): 8 µM; MIC99 (Escherichia coli [28]): 8 µM; MIC99 (Escherichia coli [29]): 4 µM; MIC99 (Escherichia coli [30]): 4 µM; MIC99 (Acinetobacter baumannii [31]): 16 µM; MIC99 (Acinetobacter baumannii [32]): 16 µM; MIC99 (Acinetobacter baumannii [33]): 4 µM; MIC99 (Acinetobacter baumannii [34]): 8 µM; MIC99 (Acinetobacter baumannii [35]): 4 µM; MIC99 (Klebsiella pneumoniae [36]): 8 µM; MIC99 (Klebsiella pneumoniae [37]): 8 µM; MIC99 (Klebsiella pneumoniae [38]): 4 µM; MIC99 (Klebsiella pneumoniae [39]): 8 µM; selectivity ratio [40]: 6 to 7; selectivity ratio [41]: 6 to 7; CMC [42]: > 100 µM; Activity (Escherichia coli [43]): Active; Activity (Escherichia coli [44]): Active; Activity (Escherichia coli [45]): Active; Ratio (Escherichia coli [46]): 2; Activity (Escherichia coli [47]): Active; Activity (Escherichia coli [48]): 3 um; Activity (Escherichia coli [49]): Active; Activity (Escherichia coli [50]): Active; Activity (Escherichia coli [51]): Active; Activity (Escherichia coli [52]): Active; Activity (Escherichia coli [53]): Active
